Laboratory results from the M2OR odorant receptor database.

Legend:
Settings in all cases: stereoisomer not certain
[1] = target: T1, UniProt Q8VF24
T1 sequence (whole entry): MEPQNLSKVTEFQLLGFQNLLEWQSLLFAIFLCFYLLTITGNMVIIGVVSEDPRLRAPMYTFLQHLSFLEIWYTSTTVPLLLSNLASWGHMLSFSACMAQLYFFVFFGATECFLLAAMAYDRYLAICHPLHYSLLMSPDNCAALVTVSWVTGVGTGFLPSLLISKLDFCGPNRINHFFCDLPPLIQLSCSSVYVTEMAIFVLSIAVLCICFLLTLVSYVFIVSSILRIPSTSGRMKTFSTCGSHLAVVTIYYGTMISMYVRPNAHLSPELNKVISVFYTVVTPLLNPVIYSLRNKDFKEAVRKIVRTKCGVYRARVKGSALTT
How it was run: (§1)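 Transient luciferase assays in mammalian cell lines were common, though methods varied by source. The values come from published papers and their supplementary material, with extra details from the original authors when needed. Responsive refers to a measured signal the original authors judged statistically different from baseline, and non-responsive (inactive) to the remainder.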

[2] = target: T2, UniProt Q8VF43
T2 sequence (whole entry): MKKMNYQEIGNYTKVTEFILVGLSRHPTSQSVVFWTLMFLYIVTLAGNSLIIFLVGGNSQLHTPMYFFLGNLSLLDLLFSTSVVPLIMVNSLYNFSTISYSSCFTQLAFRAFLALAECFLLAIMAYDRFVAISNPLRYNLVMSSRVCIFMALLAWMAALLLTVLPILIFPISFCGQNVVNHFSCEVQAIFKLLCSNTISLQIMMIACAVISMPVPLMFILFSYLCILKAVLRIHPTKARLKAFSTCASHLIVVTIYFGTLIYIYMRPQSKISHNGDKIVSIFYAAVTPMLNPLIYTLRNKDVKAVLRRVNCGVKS
How it was run: as §1

[3] = target: T3, UniProt Q8VF44
T3 sequence (whole entry): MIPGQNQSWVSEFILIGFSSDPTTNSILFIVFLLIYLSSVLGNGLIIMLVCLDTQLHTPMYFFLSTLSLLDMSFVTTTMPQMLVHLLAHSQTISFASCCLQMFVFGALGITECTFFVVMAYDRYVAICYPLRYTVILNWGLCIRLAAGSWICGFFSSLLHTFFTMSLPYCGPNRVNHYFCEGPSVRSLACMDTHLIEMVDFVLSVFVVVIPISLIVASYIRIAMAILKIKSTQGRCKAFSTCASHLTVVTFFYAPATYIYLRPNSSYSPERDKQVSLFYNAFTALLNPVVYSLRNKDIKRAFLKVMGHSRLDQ
How it was run: as §1

[4] = target: T4, UniProt Q8VF52
T4 sequence (whole entry): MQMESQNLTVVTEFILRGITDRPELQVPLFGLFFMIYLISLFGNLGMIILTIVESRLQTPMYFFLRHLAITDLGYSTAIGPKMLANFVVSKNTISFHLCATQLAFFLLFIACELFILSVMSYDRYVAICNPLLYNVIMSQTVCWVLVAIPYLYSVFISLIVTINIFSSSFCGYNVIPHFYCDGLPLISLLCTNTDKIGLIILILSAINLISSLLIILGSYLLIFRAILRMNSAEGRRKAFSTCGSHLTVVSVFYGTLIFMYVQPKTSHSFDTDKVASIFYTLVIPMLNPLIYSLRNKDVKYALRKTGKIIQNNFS
How it was run: as §1

[5] = target: T5, UniProt Q8VFG6
T5 sequence (whole entry): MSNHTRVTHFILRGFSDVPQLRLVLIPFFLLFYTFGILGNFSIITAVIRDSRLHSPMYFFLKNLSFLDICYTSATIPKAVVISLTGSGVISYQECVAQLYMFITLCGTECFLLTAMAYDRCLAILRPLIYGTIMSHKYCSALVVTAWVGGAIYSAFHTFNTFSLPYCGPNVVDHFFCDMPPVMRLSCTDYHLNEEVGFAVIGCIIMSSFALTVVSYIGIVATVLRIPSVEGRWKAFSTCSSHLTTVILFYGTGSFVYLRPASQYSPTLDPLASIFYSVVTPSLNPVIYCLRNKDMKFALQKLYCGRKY
How it was run: as §1

[6] = target: T6, UniProt Q8VFM8
T6 sequence (whole entry): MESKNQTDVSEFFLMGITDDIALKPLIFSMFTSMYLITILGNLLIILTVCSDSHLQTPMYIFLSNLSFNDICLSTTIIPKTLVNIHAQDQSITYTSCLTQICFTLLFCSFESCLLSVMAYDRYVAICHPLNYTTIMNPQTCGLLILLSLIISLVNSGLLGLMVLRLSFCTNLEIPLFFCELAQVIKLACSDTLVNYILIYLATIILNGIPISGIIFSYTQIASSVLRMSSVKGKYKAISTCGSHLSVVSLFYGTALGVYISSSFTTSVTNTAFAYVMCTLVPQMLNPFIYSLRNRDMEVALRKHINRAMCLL
How it was run: as §1

[7] = target: UniProt Q8VF06
Sequence of UniProt Q8VF06 (Q8VF06 as listed by the source): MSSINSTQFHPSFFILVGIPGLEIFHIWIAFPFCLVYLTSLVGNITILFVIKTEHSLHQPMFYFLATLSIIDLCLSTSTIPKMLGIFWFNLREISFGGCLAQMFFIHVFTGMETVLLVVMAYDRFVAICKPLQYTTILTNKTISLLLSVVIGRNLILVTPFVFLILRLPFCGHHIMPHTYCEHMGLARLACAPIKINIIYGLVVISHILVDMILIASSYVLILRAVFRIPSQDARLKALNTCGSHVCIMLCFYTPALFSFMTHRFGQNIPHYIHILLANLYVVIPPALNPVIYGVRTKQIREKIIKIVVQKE
How it was run: as §1

[8] = target: UniProt Q8VF73
Sequence of UniProt Q8VF73 (Q8VF73 as listed by the source): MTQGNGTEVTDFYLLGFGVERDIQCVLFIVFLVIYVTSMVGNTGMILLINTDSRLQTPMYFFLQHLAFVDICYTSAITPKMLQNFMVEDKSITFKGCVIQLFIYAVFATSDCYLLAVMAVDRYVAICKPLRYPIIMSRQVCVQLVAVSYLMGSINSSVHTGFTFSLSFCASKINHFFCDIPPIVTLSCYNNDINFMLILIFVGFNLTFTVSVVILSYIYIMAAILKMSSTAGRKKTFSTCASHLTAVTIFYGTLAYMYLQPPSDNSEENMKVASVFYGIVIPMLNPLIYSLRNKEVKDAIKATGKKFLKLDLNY
How it was run: as §1

[9] = target: UniProt Q8VFB8
Sequence of UniProt Q8VFB8 (Q8VFB8 as listed by the source): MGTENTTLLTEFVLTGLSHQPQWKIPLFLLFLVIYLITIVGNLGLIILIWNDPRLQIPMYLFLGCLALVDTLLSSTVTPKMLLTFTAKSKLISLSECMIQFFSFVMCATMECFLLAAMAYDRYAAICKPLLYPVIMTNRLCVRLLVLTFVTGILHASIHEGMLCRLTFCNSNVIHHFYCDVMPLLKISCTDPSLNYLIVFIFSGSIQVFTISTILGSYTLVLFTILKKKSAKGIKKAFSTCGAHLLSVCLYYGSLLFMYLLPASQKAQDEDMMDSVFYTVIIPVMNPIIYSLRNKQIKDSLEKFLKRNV
How it was run: as §1

Measured: odorant receptor agonist call

C=C(C)C1CCC(C)C(=O)C1 (stereo unspecified)
active: [4]
inactive: [1] | [2] | [3] | [5] | [6]

CC(C)=CCCC(C)=CCO
inactive: [1] | [2] | [3] | [4] | [5] | [6]

CCCCCCCCCCC(=O)O
inactive: [7]

CCCCC(=O)O
inactive: [7] | [1] | [2] | [3] | [4] | [5] | [6]

O=C1CCOc2ccccc21
inactive: [1] | [2] | [3] | [6]
active: [4] | [8] | [9] | [5]

CC(=O)Oc1ccccc1
inactive: [1] | [2] | [3] | [4] | [5] | [6]

c1ccccc1
inactive: [1] | [2] | [3] | [4] | [5] | [6]

CCCCCCO
inactive: [7] | [1] | [2] | [3] | [4] | [5] | [6]

CCCCCC(=O)CC
inactive: [1] | [2] | [3] | [4] | [5] | [6]

CCCCCCCCC(=O)O
active: [7]
inactive: [1] | [2] | [3] | [4] | [5] | [6]

COc1cc(C(=O)O)ccc1O
inactive: [1] | [2] | [3] | [4] | [5] | [6]

O=C([O-])CCCCCCCC(=O)[O-].[H+].[H+]
inactive: [7] | [2] | [4] | [6]

CC(=O)OCc1ccccc1
inactive: [1] | [2] | [3] | [4] | [5] | [6]

CCCCCCCC(C)=O
inactive: [1] | [2] | [3] | [4] | [5] | [6]

CCCCC=O
inactive: [7] | [2] | [4] | [6]

CCCCC(C)=O
inactive: [1] | [2] | [3] | [4] | [5] | [6]

CCCCCCCC(=O)[O-].[H+]
active: [7]
inactive: [1] | [3] | [4] | [5]

CCCCCCCO
inactive: [7] | [1] | [2] | [3] | [4] | [5] | [6]

O=C(O)CCCCCCCCCCCBr
active: [7]

CCCCC(=O)CC
inactive: [1] | [2] | [3] | [4] | [5] | [6]

CCCC(=O)C(C)=O
inactive: [1] | [2] | [3] | [4] | [5] | [6]

CCCCCCCCCS
inactive: [1] | [2] | [3] | [4] | [5] | [6]

CCCCCCCCCO
inactive: [7] | [1] | [2] | [3] | [4] | [5] | [6]

CCCCCCCCCCCC(=O)O
inactive: [7]

CCCCCCCCO
inactive: [7] | [1] | [2] | [3] | [4] | [5] | [6]

CCCC(C)=O
inactive: [7] | [1] | [3] | [4] | [5]

CCCCCCCCCCCO
inactive: [2] | [4] | [6]
active: [7]

O=C(O)CCCCCBr
inactive: [7] | [2] | [4] | [6]

O=C1Cc2ccccc2O1
inactive: [1] | [2] | [4] | [5] | [6]
active: [3]

O=C(O)CCCCCCCCCC(=O)O
inactive: [7]

CCCCCCC(C)=O
inactive: [1] | [2] | [3] | [4] | [5] | [6]

CCCCOC(=O)CCC
inactive: [7]

CC(C)=CCCC(C)CCO (stereo unspecified)
inactive: [1] | [2] | [3] | [4] | [5] | [6]

CCC(=O)O
inactive: [1] | [2] | [3] | [4] | [5] | [6]

O=c1ccc2ccccc2o1
active: [8]
inactive: [9]

Cc1c(C)c(C)c(C=O)c(C)c1C
inactive: [2] | [6]
active: [4]

CC=CC(=O)C1=C(C)CCCC1(C)C
active: [4]
inactive: [2] | [6]

Cc1ccc(C(C)C)cc1
inactive: [2] | [4] | [6]

CCCCCC(=Cc1ccccc1)C(OC)OC
inactive: [2] | [4] | [6]
